Data on 28 compounds can be found in PubChem BioAssay AID540281 (Sanford-Burnham Center for Chemical Genomics, 2011).

Screen size: about 2,500 compounds; about 1,500 (60%) were called active. So high a share suggests a set chosen from earlier hits. Only a sample is shown. Unmarked numbers belong to inactive results.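 How the source made its calls: active means inhibition of at least 30% at 20 µM; inactive means the rest.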 Non-standard residues stand in square brackets, D forms with d. Residues, ends and D or L forms follow the SMILES beside them. ξ: configuration not given here. ξM = CSCCC(N)C(=O)O

One may read the inhibition as the change of the read-out against control, counted positive when it falls.

The target in the test is Carboxy-terminal domain RNA polymerase II polypeptide A small phosphatase 1 (Homo sapiens) (UniProt Q9GZU7). Put plainly: SCP1 dephosphorylation blockade at one dose – biochemical, colorimetric, single concentration, confirmation (AID 540281).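 Further: plate controls were DMSO with enzyme for no effect and buffer wells lacking enzyme for full effect.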 The conditions noted are these: recombinant SCP-1 catalytic domain, phosphate release, malachite green absorbance; at 20 µM; active compounds read high. A digest of the protocol: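 Assay system: SCP-1 catalytic fragment (residues 76-261). Schedule: 45 min enzyme reaction at room temperature. Medium: Tris acetate pH 5.5 buffer with Mg2+ and detergent. Compound: one dose, 20 µM final, 1.0% DMSO. Reagent: Phospho-17-mer peptide substrate. Detection: absorbance at 630 nm, free phosphate colorimetry.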
Chain of Carboxy-terminal domain RNA polymerase II polypeptide A small phosphatase 1 (Homo sapiens) (Q9GZU7 76-261 limits assumed): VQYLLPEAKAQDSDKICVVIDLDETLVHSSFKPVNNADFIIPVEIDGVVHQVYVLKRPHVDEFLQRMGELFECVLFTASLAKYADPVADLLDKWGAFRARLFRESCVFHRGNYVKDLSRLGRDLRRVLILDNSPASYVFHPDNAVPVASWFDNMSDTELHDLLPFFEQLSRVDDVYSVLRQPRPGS
Consider `C[n+]1ccc(C(=O)NCc2ccccc2)cc1`, for which the inhibition is 80.1% (active).
To `CCOC(=O)C1CCCN(C(=O)CN(c2ccc(OC)cc2)S(=O)(=O)c2c(C)noc2C)C1` (stereo not drawn) belongs -13.6%; to `CCCc1nc(-c2cc3cc(C)ccc3[nH]c2=O)no1`, 84.7% (active).
To `CCCCSc1nnc(-c2ccc(C)cc2)o1` belongs -16.3%; to `O=C(Nc1cccnc1)c1cc2cc(Br)ccc2oc1=O`, 68.8% (active); to `O=[N+]([O-])c1cc(S(=O)(=O)Nc2cccc(Cl)c2)ccc1N=Nc1c(O)[nH]c2ccccc12`, 8.78%.
To `O=C(N/N=C/c1ccco1)c1ccc(C(=O)N/N=C/c2ccco2)o1` belongs 56.8% (active); to `CC1=NN(C(=O)CCc2ccccc2O)C(O)(C(F)(F)F)C1` (stereo not drawn), -13.9%; to `CS(=O)(=O)C1=NN2C(=N)/C(=C\c3ccc(OCCOc4ccccc4)cc3)C(=O)N=C2S1`, 72% (active).
`CCOc1ccc2nc(N(CCCN(C)C)C(=O)c3ccc(C(=O)c4ccccc4)cc3)sc2c1`: the inhibition was -4.94%.
To `O=C(COC(=O)c1ccc(F)cc1F)Nc1ncccn1` belongs 52.5% (active).
The same measure for `Cc1ccc(C(=O)NNC(=O)c2cc3cc4ccccc4nc3s2)cc1`: 61% (active).
To `COc1cc(SC)ccc1C(=O)NNC(=O)C1COc2ccccc2O1` (stereo not drawn) belongs 5.11%; to `Cc1ccc(Cc2nnc(SCC(=O)Nc3ccc(C)cc3C)[nH]c2=O)cc1`, 39.7% (active).
Consider `CC(C)CCOc1ccc(C(=O)C[N+]2(C)CCOCC2)cc1`, for which the inhibition is 98.7% (active).
To `COc1ccc(Cl)cc1C=CC=NNC(=O)c1ccncc1` belongs 38.5% (active).
The same measure for `O=C1NN(c2ccccc2)C(=O)/C1=C/c1ccc(-c2cccc(C(=O)O)c2)o1`: 72.6% (active).
To `Cc1ccc(CN2CCN(c3ccccc3Cl)CC2)o1` belongs -20%.
On to `N#Cc1c(-c2cccs2)nc(SCC(=O)c2ccc(Br)cc2)[nH]c1=O`, for which the inhibition was 78.5% (active).
To `C[C@H](CO)N1C[C@H](C)[C@H](CN(C)C(=O)Nc2ccc(C(F)(F)F)cc2)Oc2c(NC(=O)c3ccncc3)cccc2C1=O` belongs 44.3% (active); to `O=C(CN1CCN(S(=O)(=O)/C=C/c2ccccc2)CC1)NC(=O)NCc1ccco1`, 10.9%.
To `COC(=O)CNC(=O)C(CCSC)NC(C)=O` (stereo not drawn) (Ac-[ξM]-Gly-OMe) belongs -12.9%; to `O=C(Cn1nnc(-c2ccc3c(c2)OCO3)n1)NCc1ccco1`, 30.9% (active); to `COc1ccc(NC(=O)N(C)C[C@H]2Oc3ccc(NC(=O)C4CC4)cc3C(=O)N([C@H](C)CO)C[C@@H]2C)cc1`, 2.35%.
To `COc1ccc(Cc2nnc(NC(=O)Cc3cccs3)s2)cc1` belongs 77.3% (active); to `O=C(COc1ccc(-n2cnnn2)cc1)Nc1ccccc1Cl`, 56.8% (active).
Regarding `O=C(Nc1cc(S(=O)(=O)N2CCCCC2)ccc1Cl)C1COc2ccccc2O1` (stereo not drawn), the inhibition was 65.1% (active).
The same measure for `O=C(CCS(=O)(=O)c1ccc(Br)cc1)NCCc1ccc(Cl)cc1`: 55.6% (active).
